According to ChEMBL document CHEMBL1126640, “Inhibition studies of some serine and thiol proteinases by new leupeptin analogues” (J Med Chem, 1993):
Where a SMILES comes first, the peptide text is derived from it.

Key:
Cathepsin B [1] = target: T1, Cathepsin B (Bos taurus, UniProt P07688); experiment: Inhibition of cathepsin B with Cbz-L-lysine-p-nitrophenyl ester; Not significantly active
How it was run: (§1)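 Bovine spleen cathepsin B stock (0.163 mg/mL) in 0.10 M sodium phosphate pH 6.0 with 0.10 mg/mL DTT. Diluted in 0.10 M phosphate pH 6.0, preincubated ± inhibitor 2.5 min at 30 °C. Started with Nα-Cbz-L-lysine p-nitrophenyl ester (0.0024 M stock); A405 change over 1 min. IC50 from % inhibition vs log[inhibitor], ≥4 concentrations in ≥3 repeats. NA means ≤25% activity loss at 100 µM or more.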

Plasma kallikrein [2] = target: T2, Plasma kallikrein (Homo sapiens, UniProt P03952); experiment: Inhibition of kallikrein with benzoyl-L-arginine ethyl ester as substrate
Plasminogen [3] = target: T3, Plasminogen (Bos taurus, UniProt P06868); experiment: Inhibition of plasmin with Val-L-Leu-L-lysine-p-nitroanilide as substrate
How it was run: (§2)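 Bovine plasma plasmin (6.24 mg/mL stock) in 0.45 M Tris pH 8.0 with 0.011 M NaCl, preincubated ± inhibitor 2.5 min at 37 °C. Reaction started with D-Val-L-Leu-L-Lys p-nitroanilide (0.0031 M stock); A405 change over 1 min. IC50 read from % inhibition vs log[inhibitor], ≥4 concentrations, each ≥3 times. NA: ≥100 µM lowers activity ≤25%.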

Prothrombin [4] = target: T4, Prothrombin (Bos taurus, UniProt P00735); experiment: Inhibition of thrombin with benzoyl-Phe-Val-arginine- p-nitroanilide as substrate
How it was run: (§3)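 Bovine plasma thrombin (19.7 NIH units/mL stock) in 0.01 M Tris pH 8.0, preincubated ± inhibitor 2.5 min at 37 °C. Benzoyl-Phe-Val-Arg p-nitroanilide (0.0005 M stock in 6.8% DMSO/buffer) initiated; A405 change over 1 min. Percent inhibition at ≥4 concentrations (≥3 repeats) plotted against log concentration for IC50.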

Serine protease 1 [5] = target: T5, Serine protease 1 (Bos taurus, UniProt P00760); experiment: Inhibition of trypsin with benzoyl-L-arginine ethyl ester as substrate; […]
T5 sequence (P00760 whole entry): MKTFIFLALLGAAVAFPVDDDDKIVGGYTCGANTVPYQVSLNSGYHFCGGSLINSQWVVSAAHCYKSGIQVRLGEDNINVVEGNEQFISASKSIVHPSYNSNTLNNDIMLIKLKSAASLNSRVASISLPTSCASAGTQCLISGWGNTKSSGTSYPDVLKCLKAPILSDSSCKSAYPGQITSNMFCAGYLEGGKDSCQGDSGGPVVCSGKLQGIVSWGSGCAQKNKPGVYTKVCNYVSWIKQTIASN

Cathepsin B [6] = target: T1, Cathepsin B; experiment: Inhibition of cathepsin B with Cbz-L-lysine-p-nitrophenyl ester as substrate; how it was run: as §1
Prothrombin [7] = target: T4, Prothrombin; experiment: Inhibition of thrombin with benzoyl-Phe-Val-arginine- p-nitroanilide as substrate; Not significantly active; how it was run: as §3
Plasma kallikrein [8] = target: T2, Plasma kallikrein; experiment: Inhibition of kallikrein with benzoyl-L-arginine ethyl ester as substrate; Not significantly active
Serine protease 1 [9] = target: T5, Serine protease 1; experiment: Inhibition of trypsin with benzoyl-L-arginine ethyl ester as substrate
Plasminogen [10] = target: T3, Plasminogen; experiment: Inhibition of plasmin with Val-L-Leu-L-lysine-p-nitroanilide; Not significantly active; how it was run: as §2

T3 sequence (P06868 104-583 limits assumed): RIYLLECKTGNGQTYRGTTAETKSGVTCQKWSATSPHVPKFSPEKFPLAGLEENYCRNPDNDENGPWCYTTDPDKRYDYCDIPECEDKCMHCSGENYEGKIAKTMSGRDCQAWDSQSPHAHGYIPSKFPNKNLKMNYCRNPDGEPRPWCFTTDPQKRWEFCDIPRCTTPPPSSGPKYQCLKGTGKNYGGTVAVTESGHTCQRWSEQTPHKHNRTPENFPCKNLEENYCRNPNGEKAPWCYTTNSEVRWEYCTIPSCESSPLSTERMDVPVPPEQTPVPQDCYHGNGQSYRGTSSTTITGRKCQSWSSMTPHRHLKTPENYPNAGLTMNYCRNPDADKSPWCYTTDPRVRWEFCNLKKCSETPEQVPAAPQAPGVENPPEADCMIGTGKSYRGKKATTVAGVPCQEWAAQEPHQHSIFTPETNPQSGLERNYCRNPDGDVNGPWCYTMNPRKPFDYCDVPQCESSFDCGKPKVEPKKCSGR
T3 sequence (P06868 584-812 limits assumed): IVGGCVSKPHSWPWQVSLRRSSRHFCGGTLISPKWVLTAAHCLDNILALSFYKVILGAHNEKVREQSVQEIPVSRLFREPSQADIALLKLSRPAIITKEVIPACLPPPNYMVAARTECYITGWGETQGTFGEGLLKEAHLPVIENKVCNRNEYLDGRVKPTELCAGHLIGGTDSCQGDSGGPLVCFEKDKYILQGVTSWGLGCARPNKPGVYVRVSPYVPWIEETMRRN
T2 sequence (P03952 20-390 limits assumed): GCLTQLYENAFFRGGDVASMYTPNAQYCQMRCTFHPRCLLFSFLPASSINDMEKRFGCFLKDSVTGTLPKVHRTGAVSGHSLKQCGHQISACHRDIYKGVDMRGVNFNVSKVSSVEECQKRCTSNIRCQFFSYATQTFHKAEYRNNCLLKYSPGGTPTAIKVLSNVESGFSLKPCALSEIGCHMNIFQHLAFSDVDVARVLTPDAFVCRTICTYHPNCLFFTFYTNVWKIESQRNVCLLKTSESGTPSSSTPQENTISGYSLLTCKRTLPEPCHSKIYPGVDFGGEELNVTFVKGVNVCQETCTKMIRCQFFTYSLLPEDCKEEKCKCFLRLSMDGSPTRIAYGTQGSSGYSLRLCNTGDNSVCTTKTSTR
T2 sequence (P03952 391-638 limits assumed): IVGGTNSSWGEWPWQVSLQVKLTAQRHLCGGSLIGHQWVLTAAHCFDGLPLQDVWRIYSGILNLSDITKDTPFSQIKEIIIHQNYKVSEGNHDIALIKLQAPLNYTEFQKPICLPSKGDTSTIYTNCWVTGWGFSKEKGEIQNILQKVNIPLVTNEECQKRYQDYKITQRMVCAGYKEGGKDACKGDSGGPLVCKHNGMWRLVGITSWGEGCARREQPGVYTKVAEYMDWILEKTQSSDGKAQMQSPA

| SMILES | IC50 (Cathepsin B [1]) | IC50 (Plasma kallikrein [2]) | IC50 (Plasminogen [3]) | IC50 (Prothrombin [4]) | IC50 (Serine protease 1 [5]) | IC50 (Cathepsin B [6]) | IC50 (Prothrombin [7]) | IC50 (Plasma kallikrein [8]) | IC50 (Serine protease 1 [9]) | IC50 (Plasminogen [10]) |
| --- | --- | --- | --- | --- | --- | --- | --- | --- | --- | --- |
| CC[C@H](C)[C@H](NC(C)=O)C(=O)N[C@@H](CC(C)C)C(=O)N[C@H](C=O)CCCN=C(N)N (Ac-Ile-Leu-Arg-aldehyde) | Not Active | 54 µM | 67 µM | 94 µM | Not Active | – | – | – | – | – |
| CC[C@H](C)[C@H](NC(C)=O)C(=O)N[C@@H](CC(C)C)C(=O)N[C@H](C=O)CCCCN (Ac-Ile-Leu-Lys-aldehyde) | – | – | 17 µM | – | Not Active | 2 µM | Not Active | Not Active | – | – |
| CC[C@H](C)[C@H](NC(=O)[C@H](CC(C)C)NC(C)=O)C(=O)N[C@H](C=O)CCCN=C(N)N (Ac-Leu-Ile-Arg-aldehyde) | – | 35 µM | 11 µM | 18 µM | – | 0.15 µM | – | – | 9.1 µM | – |
| CC(=O)N[C@@H](CC(C)C)C(=O)N[C@@H](Cc1ccc(O)cc1)C(=O)N[C@H](C=O)CCCN=C(N)N (Ac-Leu-Tyr-Arg-aldehyde) | – | 25 µM | 5.6 µM | 66 µM | Not Active | 1.6 µM | – | – | – | – |
| CC(=O)N[C@@H](CC(C)C)C(=O)N[C@H](C(=O)N[C@H](C=O)CCCN=C(N)N)C(C)C (Ac-Leu-Val-Arg-aldehyde) | – | 16 µM | – | – | Not Active | 130 µM | Not Active | – | – | Not Active |
| CC(=O)N[C@@H](CC(C)C)C(=O)N[C@H](C(=O)N[C@H](C=O)CCCCN)C(C)C (Ac-Leu-Val-Lys-aldehyde) | – | – | 13 µM | 140 µM | – | 0.004 µM | – | Not Active | 45 µM | – |
| CC(=O)N[C@@H](Cc1ccc(O)cc1)C(=O)N[C@@H](CC(C)C)C(=O)N[C@H](C=O)CCCN=C(N)N (Ac-Tyr-Leu-Arg-aldehyde) | – | 26 µM | 78 µM | 35 µM | Not Active | 22 µM | – | – | – | – |
| CC(=O)N[C@H](C(=O)N[C@@H](CC(C)C)C(=O)N[C@H](C=O)CCCN=C(N)N)C(C)C (Ac-Val-Leu-Arg-aldehyde) | – | 19 µM | 65 µM | 170 µM | – | 100 µM | – | – | 130 µM | – |
| CC(=O)N[C@H](C(=O)N[C@@H](CC(C)C)C(=O)N[C@H](C=O)CCCCN)C(C)C (Ac-Val-Leu-Lys-aldehyde) | – | – | – | – | Not Active | 28 µM | Not Active | Not Active | – | Not Active |
| CC(=O)N[C@@H](CC(C)C)C(=O)N[C@@H](CC(C)C)C(=O)N[C@H](C=O)CCCNC(=N)N [LEUPEPTIN] | – | 40 µM | 3.7 µM | 12 µM | – | 0.31 µM | – | – | 8.1 µM | – |

The remaining lines, values ahead:

| IC50 (Cathepsin B [1]) | IC50 (Plasma kallikrein [2]) | IC50 (Plasminogen [3]) | IC50 (Prothrombin [4]) | IC50 (Serine protease 1 [5]) | IC50 (Cathepsin B [6]) | IC50 (Prothrombin [7]) | IC50 (Plasma kallikrein [8]) | IC50 (Serine protease 1 [9]) | IC50 (Plasminogen [10]) | SMILES |
| --- | --- | --- | --- | --- | --- | --- | --- | --- | --- | --- |
| – | – | 18 µM | – | Not Active | 0.13 µM | Not Active | Not Active | – | – | CC(=O)N[C@@H](CC(C)C)C(=O)N[C@@H](CC(C)C)C(=O)N[C@H](C=O)CCCCN (Ac-Leu-Leu-Lys-aldehyde) |
| – | 41 µM | 3.6 µM | 8.2 µM | Not Active | 1.1 µM | – | – | – | – | CC(=O)N[C@@H](CC(C)C)C(=O)N[C@@H](Cc1ccccc1)C(=O)N[C@H](C=O)CCCN=C(N)N (Ac-Leu-Phe-Arg-aldehyde) |
| – | – | – | – | Not Active | 0.1 µM | Not Active | Not Active | – | Not Active | CC(=O)N[C@@H](CC(C)C)C(=O)N[C@@H](Cc1ccccc1)C(=O)N[C@H](C=O)CCCCN (Ac-Leu-Phe-Lys-aldehyde) |
| – | 16 µM | 7.7 µM | 71 µM | – | 1.5 µM | – | – | 37 µM | – | CC(=O)N[C@@H](Cc1ccccc1)C(=O)N[C@@H](CC(C)C)C(=O)N[C@H](C=O)CCCN=C(N)N (Ac-Phe-Leu-Arg-aldehyde) |
| – | – | – | – | Not Active | 18 µM | Not Active | Not Active | – | Not Active | CC(=O)N[C@@H](Cc1ccccc1)C(=O)N[C@@H](CC(C)C)C(=O)N[C@H](C=O)CCCCN (Ac-Phe-Leu-Lys-aldehyde) |
| – | 28 µM | 2.2 µM | 1.8 µM | – | 0.039 µM | – | – | 12 µM | – | CC(=O)N[C@@H](Cc1ccccc1)C(=O)N[C@H](C(=O)N[C@H](C=O)CCCN=C(N)N)C(C)C (Ac-Phe-Val-Arg-aldehyde) |
